ChEMBL document CHEMBL3244155, “Inhibitory analogues of the luteinizing hormone-releasing hormone having D-aromatic residues in positions 2 and 6 and variation in position 3” (1978)
Active and inactive are the calls of the source. No cut-off for these calls is given here. Non-standard residues stand in square brackets, D forms with d. Residues, ends and D or L forms follow the SMILES beside them. pGlu = O=C1CC[C@@H](C(=O)O)N1

What was measured:
[1] = target: T1, Gonadotropin-releasing hormone receptor (Rattus norvegicus) (UniProt P30969); experiment: Antagonist activity at LH-RH receptor in Sprague-Dawley rat pituitary gland assessed as change in LHRH-stimulated LH release at 0.1 ug/ml preincubated for 4 hrs followed by LH-RH addition at 5th and 6th hr 5 mins post compound addition and measured for 6 hrs by RIA
T1 sequence (whole entry): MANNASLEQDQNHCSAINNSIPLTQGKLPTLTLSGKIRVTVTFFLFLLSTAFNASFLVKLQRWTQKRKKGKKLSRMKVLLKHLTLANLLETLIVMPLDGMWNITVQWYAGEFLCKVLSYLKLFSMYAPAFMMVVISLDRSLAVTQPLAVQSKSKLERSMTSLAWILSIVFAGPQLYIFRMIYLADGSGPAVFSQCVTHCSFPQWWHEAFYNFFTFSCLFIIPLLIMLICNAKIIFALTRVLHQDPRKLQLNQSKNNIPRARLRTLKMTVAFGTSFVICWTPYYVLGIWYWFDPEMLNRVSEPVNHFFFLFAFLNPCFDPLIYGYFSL
How it was run: (§1)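 Pituitaries from 20-day-old female Sprague-Dawley rats, two per 1 mL lactated Ringer's, shaken 6 h at 37 °C with medium changed each hour. Analogue added at hours 3–6. LH-RH 0.6 ng/mL medium added 5 min after peptide at hours 5 and 6. LH and FSH measured by RIA against rat standards. Change in ng/mL with SEM and p values.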

[2] = target: T1, Gonadotropin-releasing hormone receptor (Rattus norvegicus); experiment: Antagonist activity at LH-RH receptor in Sprague-Dawley rat pituitary gland assessed as change in LHRH-stimulated LH release at 1 ug/ml preincubated for 4 hrs followed by LH-RH addition at 5th and 6th hr 5 mins post compound addition and measured for 6 hrs by RIA; how it was run: as §1
[3] = target: T1, Gonadotropin-releasing hormone receptor (Rattus norvegicus); experiment: Antagonist activity at LH-RH receptor in Sprague-Dawley rat pituitary gland assessed as change in LHRH-stimulated LH release at 10 ug/ml preincubated for 4 hrs followed by LH-RH addition at 5th and 6th hr 5 mins post compound addition and measured for 6 hrs by RIA; how it was run: as §1
[4] = target: T1, Gonadotropin-releasing hormone receptor (Rattus norvegicus); experiment: Antagonist activity at LH-RH receptor in Sprague-Dawley rat pituitary gland assessed as change in LHRH-stimulated LH release at 100 ug/ml preincubated for 4 hrs followed by LH-RH addition at 5th and 6th hr 5 mins post compound addition and measured for 6 hrs by RIA; how it was run: as §1
[5] = target: T1, Gonadotropin-releasing hormone receptor (Rattus norvegicus); experiment: Agonist activity at LH-RH receptor in Sprague-Dawley rat pituitary gland assessed as change in LH release at 100 ug/ml measured for 6 hrs by RIA
How it was run: (§2)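 Two pituitaries from 20-day-old female Sprague-Dawley rats incubated 6 h at 37 °C in 1 mL lactated Ringer's with shaking. Medium removed hourly and replaced. Analogue alone added at hours 3–6. LH and FSH measured by RIA, expressed as ng/mL of medium against LH-LER-1240-2 and NIAMDD rat FSH RP-1 standards. Change reported with SEM.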

[6] = target: T1, Gonadotropin-releasing hormone receptor (Rattus norvegicus); experiment: Antagonist activity at LH-RH receptor in Sprague-Dawley rat pituitary gland assessed as change in LHRH-stimulated FSH release at 0.1 ug/ml preincubated for 4 hrs followed by LH-RH addition at 5th and 6th hr 5 mins post compound addition and measured for 6 hrs by RIA; how it was run: as §1
[7] = target: T1, Gonadotropin-releasing hormone receptor (Rattus norvegicus); experiment: Antagonist activity at LH-RH receptor in Sprague-Dawley rat pituitary gland assessed as change in LHRH-stimulated FSH release at 1 ug/ml preincubated for 4 hrs followed by LH-RH addition at 5th and 6th hr 5 mins post compound addition and measured for 6 hrs by RIA; how it was run: as §1
[8] = target: T1, Gonadotropin-releasing hormone receptor (Rattus norvegicus); experiment: Antagonist activity at LH-RH receptor in Sprague-Dawley rat pituitary gland assessed as change in LHRH-stimulated FSH release at 10 ug/ml preincubated for 4 hrs followed by LH-RH addition at 5th and 6th hr 5 mins post compound addition and measured for 6 hrs by RIA; how it was run: as §1
[9] = target: T1, Gonadotropin-releasing hormone receptor (Rattus norvegicus); experiment: Antagonist activity at LH-RH receptor in Sprague-Dawley rat pituitary gland assessed as change in LHRH-stimulated FSH release at 100 ug/ml preincubated for 4 hrs followed by LH-RH addition at 5th and 6th hr 5 mins post compound addition and measured for 6 hrs by RIA; how it was run: as §1
[10] = target: T1, Gonadotropin-releasing hormone receptor (Rattus norvegicus); experiment: Agonist activity at LH-RH receptor in Sprague-Dawley rat pituitary gland assessed as change in FSH release at 100 ug/ml measured for 6 hrs by RIA; how it was run: as §2
Rattus norvegicus [11] = experiment: Antiovulatory activity in rat assessed as inhibition of ovulation at 750 ug, sc relative to vehicle-treated control; format: functional
How it was run: (§3)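 Rats with 4-day cycles given one sc injection of analogue in corn oil on proestrus, between 12 and 12:30 p.m. Controls received 0.3 mL corn oil. Ova shed were counted on estrus. Percent of rats with ovulation inhibited was recorded, with ova per ovulating rat ± SEM.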

Rattus norvegicus [12] = experiment: Antiovulatory activity in rat assessed as inhibition of ovulation at 1500 ug, sc relative to vehicle-treated control; format: functional; how it was run: as §3
Rattus norvegicus [13] = experiment: Antiovulatory activity in rat assessed as inhibition of ovulation at 375 ug, sc relative to vehicle-treated control; format: functional; how it was run: as §3

Structure (SMILES) | Activity [1] [ng/mL] | Activity [2] [ng/mL] | Activity [3] [ng/mL] | Activity [4] [ng/mL] | Activity [5] | Activity [6] [ng/mL] | Activity [7] [ng/mL] | Activity [8] [ng/mL] | Activity [9] [ng/mL] | Activity [10] | inhibition (INH) (Rattus norvegicus [11]) [%] | inhibition (INH) (Rattus norvegicus [12]) [%] | inhibition (INH) (Rattus norvegicus [13]) [%]
CC(C)C[C@H](NC(=O)[C@@H](Cc1ccccc1)NC(=O)[C@H](Cc1ccc(O)cc1)NC(=O)[C@H](CO)NC(=O)[C@H](CCCNC(=N)N)NC(=O)[C@@H](Cc1ccccc1)NC(=O)[C@@H]1CCC(=O)N1)C(=O)N[C@@H](CCCNC(=N)N)C(=O)N1CCC[C@H]1C(=O)NCC(N)=O | 276 | 51 | 34 | 18 | inactive | 5390 | 1390 | 380 | -133 | inactive | 40 | – | –
CSCC[C@H](NC(=O)[C@@H](Cc1ccccc1)NC(=O)[C@@H]1CCC(=O)N1)C(=O)N[C@@H](CO)C(=O)N[C@@H](Cc1ccc(O)cc1)C(=O)N[C@H](Cc1c[nH]c2ccccc12)C(=O)N[C@@H](CC(C)C)C(=O)N[C@@H](CCCNC(=N)N)C(=O)N1CCC[C@H]1C(=O)NCC(N)=O | 77 | 52 | – | 10 | inactive | 3270 | -291 | – | -672 | inactive | 20 | – | –
CC(C)C[C@H](NC(=O)[C@@H](Cc1c[nH]c2ccccc12)NC(=O)[C@H](Cc1ccc(O)cc1)NC(=O)[C@H](CO)NC(=O)[C@@H](NC(=O)[C@@H](Cc1ccccc1)NC(=O)[C@@H]1CCC(=O)N1)C(C)C)C(=O)N[C@@H](CCCNC(=N)N)C(=O)N1CCC[C@H]1C(=O)NCC(N)=O | 44 | -32 | – | 7 | inactive | 3010 | -1140 | – | 110 | inactive | 16 | 60 | –
CC(C)C[C@H](NC(=O)[C@@H](Cc1c[nH]c2ccccc12)NC(=O)[C@H](Cc1ccc(O)cc1)NC(=O)[C@H](CO)NC(=O)[C@@H](Cc1ccccc1)NC(=O)[C@@H](Cc1ccccc1)NC(=O)[C@@H]1CCC(=O)N1)C(=O)N[C@@H](CCCNC(=N)N)C(=O)N1CCC[C@H]1C(=O)NCC(N)=O | 97 | 39 | – | 10 | inactive | 2120 | 70 | – | -814 | inactive | 40 | – | –
CC(C)C[C@H](NC(=O)[C@@H](Cc1ccccc1)NC(=O)[C@H](Cc1ccc(O)cc1)NC(=O)[C@H](CO)NC(=O)CN(C)C(=O)[C@@H](Cc1ccccc1)NC(=O)[C@@H]1CCC(=O)N1)C(=O)N[C@@H](CCCNC(=N)N)C(=O)N1CCC[C@H]1C(=O)NCC(N)=O | 339 | 127 | 22 | 13 | inactive | 4590 | 3450 | 518 | 321 | inactive | 50 | – | –
CC(C)C[C@H](NC(=O)[C@@H](Cc1ccccc1)NC(=O)[C@H](Cc1ccc(O)cc1)NC(=O)[C@H](CO)NC(=O)[C@@H](NC(=O)[C@@H](Cc1ccccc1)NC(=O)[C@@H]1CCC(=O)N1)[C@@H](C)O)C(=O)N[C@@H](CCCNC(=N)N)C(=O)N1CCC[C@H]1C(=O)NCC(N)=O | 159 | 97 | 18 | 16 | inactive | 5470 | 2450 | 751 | 379 | inactive | 0 | – | –
CC(C)C[C@H](NC(=O)[C@@H](Cc1ccccc1)NC(=O)[C@H](Cc1ccc(O)cc1)NC(=O)[C@H](CO)NC(=O)[C@@H]1CCCN1C(=O)[C@@H](Cc1ccccc1)NC(=O)[C@@H]1CCC(=O)N1)C(=O)N[C@@H](CCCNC(=N)N)C(=O)N1CCC[C@H]1C(=O)NCC(N)=O ([pGlu][dF]PSY[dF]LRPG-NH2) | 46 | 17 | – | 12 | inactive | 1380 | 280 | – | 179 | inactive | 100 | – | 20
CC[C@H](C)[C@H](NC(=O)[C@@H](Cc1ccccc1)NC(=O)[C@@H]1CCC(=O)N1)C(=O)N[C@@H](CO)C(=O)N[C@@H](Cc1ccc(O)cc1)C(=O)N[C@H](Cc1c[nH]c2ccccc12)C(=O)N[C@@H](CC(C)C)C(=O)N[C@@H](CCCNC(=N)N)C(=O)N1CCC[C@H]1C(=O)NCC(N)=O | 143 | 21 | – | 68 | inactive | 2310 | -348 | – | 645 | inactive | 0 | – | –
